We go through 23 compounds from ChEMBL document CHEMBL1152612, “Ursolic acid derivatives induce cell cycle arrest and apoptosis in NTUB1 cells associated with reactive oxygen species” (Bioorg Med Chem, 2009).

Assay [1] can be described thus: Cytotoxicity against human NTUB1 cells after 72 hrs by MTT assay. Format: functional, cell-based. The note with it: NTUB1, 72 h. A digest of the protocol: (§1)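 Cells grown in RPMI 1640 with 10% FBS, penicillin/streptomycin and 2 mM L-glutamine at 37 °C under 5% CO₂. Seeded 1800 cells/well, left overnight, then given graded compound concentrations for 72 h; compounds diluted from DMSO, 0.1% DMSO in medium and in controls. MTT 2 mg/mL in PBS for 3 h, formazan dissolved in DMSO, absorbance 540 nm. Viability given as % of control; IC50 by median-effect analysis, mean ± SD.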

A short description of assay [2]: Cytotoxicity against human NTUB1 cells assessed as cell viability at >30 uM after 72 hrs by MTT assay. Format: functional. Summed up: as §1
Assay [3] concerns the target Tubulin (Homo sapiens) (UniProt P68371+Q9H4B7+P0DPH7+P68366+Q13509+Q71U36+P04350+Q3ZCM7+P07437+P68363+Q9BQE3+Q6PEY2+Q13885+Q9BVA1+Q9BUF5). Briefly: Inhibition of tubulin polymerization in human NTUB1 cells assessed as blockade of microtubule assembly at 10 nM by indirect immunofluorescence staining. Format: cell-based. Summed up:
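NTUB1 cells on coverslips were treated for 24 h, then fixed in 2% formaldehyde/PBS for 20 min and in cold methanol (−20 °C) for 3 min. Stained with anti-α-tubulin monoclonal antibody for 3 h at room temperature, then rhodamine-conjugated secondary antibody for 1 h in the dark. Mounted in 80% glycerol/PBS and examined by fluorescence microscopy.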

Assay [4] has as its system PC-3. Kind of assay: Cytotoxicity against human PC3 cells at 50 uM after 72 hrs by MTT assay. Format: functional, cell-based. Summed up:
as §1

Assay [5] relates to A549. Kind of assay: Cytotoxicity against human A549 cells at 50 uM after 72 hrs by MTT assay. It counts as functional, cell-based. Summed up: as §1
Assay [6] can be described thus: Induction of apoptosis in human NTUB1 cells assessed as accumulation at subG1 phase at 20 uM after 24 hrs using propidium iodide staining by flow cytometry. Format: functional. Summed up: (§2)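 NTUB1 cells plated at 8 × 10⁵ per 10 cm dish and exposed to compound for 24 or 48 h; untreated controls got medium alone. Cells trypsinized, PBS-washed and fixed overnight in ice-cold MeOH at −20 °C, then stained with 50 µg/mL propidium iodide plus RNase A. DNA content was read by flow cytometry, with apoptosis taken as sub-G1 accumulation. Three independent experiments.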

A short description of assay [7]: Cell cycle arrest in human NTUB1 cells assessed as accumulation at G1 phase at 20 uM after 24 hrs using propidium iodide staining by flow cytometry. Format: functional, cell-based. Summed up:
as §2

A short description of assay [8]: Cell cycle arrest in human NTUB1 cells assessed as accumulation at S phase at 20 uM after 24 hrs using propidium iodide staining by flow cytometry. It counts as functional, cell-based. Summed up:
as §2

Assay [9] is described as follows: Cell cycle arrest in human NTUB1 cells assessed as accumulation at G2/M phase at 20 uM after 24 hrs using propidium iodide staining by flow cytometry. It counts as functional, cell-based. A digest of the protocol:
as §2

Assay [10] is described as follows: Induction of apoptosis in human NTUB1 cells assessed as accumulation at subG1 phase at 40 uM after 24 hrs using propidium iodide staining by flow cytometry. Format: functional. A digest of the protocol:
as §2

Assay [11] can be described thus: Cell cycle arrest in human NTUB1 cells assessed as accumulation at G1 phase at 40 uM after 24 hrs using propidium iodide staining by flow cytometry. Format: functional, cell-based. A digest of the protocol:
as §2

Assay [12] can be described thus: Cell cycle arrest in human NTUB1 cells assessed as accumulation at S phase at 40 uM after 24 hrs using propidium iodide staining by flow cytometry. Format: functional, cell-based. A digest of the protocol: as §2
Assay [13] in a line: Cell cycle arrest in human NTUB1 cells assessed as accumulation at G2/M phase at 40 uM after 24 hrs using propidium iodide staining by flow cytometry. It counts as functional, cell-based. A digest of the protocol:
as §2

Active and inactive are the calls of the source. No cut-off for these calls is given here.

On to `CC(=O)O[C@H]1CC[C@]2(C)[C@H]3CC=C4[C@@H]5[C@@H](C)[C@H](C)CC[C@]5(C(=O)O)CC[C@@]4(C)[C@]3(C)CC[C@H]2C1(C)C` [O-ACETYLURSOLIC ACID], for which the IC50 in assay [1] is 14.3 µM. As for `CCCC(=O)O[C@H]1CC[C@]2(C)[C@H]3CC=C4[C@@H]5[C@@H](C)[C@H](C)CC[C@]5(C(=O)O)CC[C@@]4(C)[C@]3(C)CC[C@H]2C1(C)C`, the Activity in [2] stood at 76.47%. Also, the IC50 in [1] is greater than 30 µM. In the same order, the values of `C[C@H]1[C@H](C)CC[C@]2(C(=O)O)CC[C@]3(C)C(=CC[C@@H]4[C@@](C)(CCC(=O)O)[C@H](C(C)(C)O)CC[C@]43C)[C@H]12` are 56.04% and greater than 30 µM. In the case of `CCCCOC(=O)[C@]12CC[C@@H](C)[C@H](C)[C@H]1C1=CC[C@@H]3[C@@]4(C)CC[C@H](O)C(C)(C)[C@@H]4CC[C@@]3(C)[C@]1(C)CC2`, half-maximal inhibition in [1] (IC50) required 15.6 µM. For the compound `CC(=O)O[C@H]1C(=O)[C@@]2(C)[C@H]([C@H](OC(=O)c3ccccc3)[C@]3(O)C[C@H](OC(=O)[C@H](O)[C@@H](NC(=O)c4ccccc4)c4ccccc4)C(C)=C1C3(C)C)[C@]1(OC(C)=O)CO[C@@H]1C[C@@H]2O`, the result in [3] was Active.

`CC(C)=CCOC(=O)[C@]12CC[C@@H](C)[C@H](C)[C@H]1C1=CC[C@@H]3[C@@]4(C)CC[C@H](O)C(C)(C)[C@@H]4CC[C@@]3(C)[C@]1(C)CC2` yielded an IC50 in assay [1] of 10.9 µM. Still for that read-out and setting: next, `CCOC(=O)[C@]12CC[C@@H](C)[C@H](C)[C@H]1C1=CC[C@@H]3[C@@]4(C)CC[C@H](O)C(C)(C)[C@@H]4CC[C@@]3(C)[C@]1(C)CC2`: 13.5 µM. In assay [1], `CCCOC(=O)[C@]12CC[C@@H](C)[C@H](C)[C@H]1C1=CC[C@@H]3[C@@]4(C)CC[C@H](O)C(C)(C)[C@@H]4CC[C@@]3(C)[C@]1(C)CC2` returned an IC50 of 18.3 µM. Compound `CC(C)CC(=O)O[C@H]1CC[C@]2(C)[C@H]3CC=C4[C@@H]5[C@@H](C)[C@H](C)CC[C@]5(C(=O)O)CC[C@@]4(C)[C@]3(C)CC[C@H]2C1(C)C` showed an IC50 in assay [1] of 31 µM. Against the preceding compound, the IC50 is about 1.7-fold higher. In assay [1], `C/C=C/C(=O)O[C@H]1CC[C@]2(C)[C@H]3CC=C4[C@@H]5[C@@H](C)[C@H](C)CC[C@]5(C(=O)O)CC[C@@]4(C)[C@]3(C)CC[C@H]2C1(C)C` came in with an IC50 of 11.9 µM. `CCCCCOC(=O)[C@]12CC[C@@H](C)[C@H](C)[C@H]1C1=CC[C@@H]3[C@@]4(C)CC[C@H](O)C(C)(C)[C@@H]4CC[C@@]3(C)[C@]1(C)CC2` came in with an IC50 in assay [1] of 27.8 µM. On the same count and under the same terms, next, `C=C(C)[C@@H]1CC[C@]2(C)[C@H](CC=C3[C@@H]4[C@@H](C)[C@H](C)CC[C@]4(C(=O)OC)CC[C@]32C)[C@@]1(C)CCC(=O)OC`: 15.6 µM. Still for that read-out and setting: next, `C[C@H]1[C@H](C)CC[C@]2(C(=O)OCCO)CC[C@]3(C)C(=CC[C@@H]4[C@@]5(C)CC[C@H](O)C(C)(C)[C@@H]5CC[C@]43C)[C@H]12`: 19.5 µM; `C[C@H]1[C@H](C)CC[C@]2(C(=O)O)CC[C@]3(C)C(=CC[C@@H]4[C@@]5(C)CCC(=O)C(C)(C)[C@@H]5CC[C@]43C)[C@H]12` [URSONIC ACID]: 21.4 µM. In turn, `COC(=O)[C@]12CC[C@@H](C)[C@H](C)[C@H]1C1=CC[C@@H]3[C@@]4(C)CC[C@H](O)C(C)(C)[C@@H]4CC[C@@]3(C)[C@]1(C)CC2` [METHYL URSOLATE] returned an IC50 in assay [1] of 37.1 µM.

Take `COC(=O)[C@]12CC[C@@H](C)[C@H](C)[C@H]1C1=CC[C@@H]3[C@@]4(C)CCC(=O)C(C)(C)[C@@H]4CC[C@@]3(C)[C@]1(C)CC2`: the midpoint of inhibition in assay [1], the IC50, lay at 29.6 µM. Same read-out and setting: next, `CCCCCCOC(=O)[C@]12CC[C@@H](C)[C@H](C)[C@H]1C1=CC[C@@H]3[C@@]4(C)CC[C@H](O)C(C)(C)[C@@H]4CC[C@@]3(C)[C@]1(C)CC2`: 26.2 µM.

Regarding `C[C@H]1[C@H](C)CC[C@]2(C(=O)OCC(=O)OC(C)(C)C)CC[C@]3(C)C(=CC[C@@H]4[C@@]5(C)CC[C@H](O)C(C)(C)[C@@H]5CC[C@]43C)[C@H]12`, the Activity in assay [2] is 64.85%. This compound registered an IC50 in assay [1] greater than 30 µM. For the compound `C[C@H]1[C@H](C)CC[C@]2(C(=O)O)CC[C@]3(C)C(=CC[C@@H]4[C@@]5(C)CC[C@H](OC(=O)CCC(=O)O)C(C)(C)[C@@H]5CC[C@]43C)[C@H]12`, inhibition in assay [1] was half-maximal at 8.65 µM (IC50). The outcome in [4] and in assay [5] was Active. The Activity in assay [6] amounted to 7.27%; in assay [7] it was 13.1%; in assay [8] it was 18.5%; in assay [9], 24.1%; in assay [10], 61.37%; in [11] it was 18.9%. The values for the Activity in [12] and in assay [13] were 7.51% and 7.36%, respectively.

Consider `CCC(=O)O[C@H]1CC[C@]2(C)[C@H]3CC=C4[C@@H]5[C@@H](C)[C@H](C)CC[C@]5(C(=O)O)CC[C@@]4(C)[C@]3(C)CC[C@H]2C1(C)C`, for which, in assay [2], the Activity turned out to be 72.53%. For the same compound, the IC50 in assay [1] was greater than 30 µM. `C[C@H]1[C@H](C)CC[C@]2(C(=O)O)CC[C@]3(C)C(=CC[C@@H]4[C@@]5(C)CCC(=O)OC(C)(C)[C@@H]5CC[C@]43C)[C@H]12`: the Activity in assay [2] was 63.91%. The IC50 in assay [1] was greater than 30 µM.

In the case of `C=C(C)[C@@H]1CC[C@]2(C)[C@H](CC=C3[C@@H]4[C@@H](C)[C@H](C)CC[C@]4(C(=O)O)CC[C@]32C)[C@@]1(C)CCC(=O)OC`, in assay [2], the Activity was 62.77%. This compound returned an IC50 in [1] greater than 30 µM. Turning to `C[C@H]1[C@H](C)CC[C@]2(C(=O)O)CC[C@]3(C)C(=CC[C@@H]4[C@@]5(C)CC[C@H](O)C(C)(C)[C@@H]5CC[C@]43C)[C@H]12` [URSOLIC ACID], inhibition in assay [1] was half-maximal at 29.4 µM (IC50).
